≈ marks a conversion by molar mass, not a printed value. Calls of active or inactive are those of the source. The calls are words filed in the database; no cut-off is given here. Residues, ends and D or L forms follow the SMILES beside them. *: point of attachment. βNA = c1ccc2cc(N*)ccc2c1
What was measured:
[1] = system: Escherichia coli; test: Antibacterial activity against Escherichia coli transformed with plasmid carrying MG1655 deltaBC/pXYM by p-iodonitrotetrazolium chloride colorimetric assay; type: functional
Method in brief: (§1)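 Two-fold broth microdilution in Mueller-Hinton broth, read by p-iodonitrotetrazolium chloride colorimetric assay. MIC is the lowest concentration giving no visible growth. MG1655 ΔacrB ΔtolC strains carrying pABM or pXYM were always cultured with 100 μg/mL ampicillin and 1 mM IPTG. Medium, inoculum and 1% DMSO (final) served as negative control.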

[2] = system: Escherichia coli; test: Antibacterial activity against Escherichia coli AG102 overexpressing AcrAB-TolC by p-iodonitrotetrazolium chloride colorimetric assay; type: functional; method in brief: as §1
[3] = system: Escherichia coli; test: Antibacterial activity against Escherichia coli transformed with plasmid carrying MG1655 deltaBC/pABM by p-iodonitrotetrazolium chloride colorimetric assay; type: functional; method in brief: as §1
[4] = system: Escherichia coli; test: Inhibition of AcrAB-TolC pump in Escherichia coli AG100 assessed as increase in intracellular H33342 fluorescence at 15.6 ug/ml after 60 mins by efflux inhibition assay; type: cell-based
Method in brief: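 AG100 (wild-type K-12) or AG100A (ΔacrAB) cells were grown in Luria broth at 37 °C and 200 rpm to OD600 1.0, PBS-washed and diluted to OD600 0.3. Cells took up 2.5 μM Hoechst 33342 with 22 mM glucose at 37 °C for about 30 min, then compound (0.06–64 μg/mL) or PAβN (15.6 μg/mL) was added. Fluorescence (Ex 350/Em 460 nm) was followed for 60 min and corrected for background. The last four time points were compared to dye-only control by ANOVA with Dunnett's test, run in duplicate.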

Row | Structure (SMILES) | MIC [1] | MIC [2] | MIC [3] | inhibition [4]
1 | NC[C@H]1O[C@H](O[C@H]2[C@H](O)[C@@H](O[C@H]3O[C@H](CO)[C@@H](O)[C@H](N)[C@H]3O)[C@H](N)C[C@@H]2N)[C@H](O)[C@@H](O)[C@@H]1O [KANAMYCIN] | 0.25 µg/mL (≈ 0.516 µM) | 16 µg/mL (≈ 33 µM) | 2 µg/mL (≈ 4.13 µM) | –
2 | C[C@H]1COc2c(N3CCN(C)CC3)c(F)cc3c(=O)c(C(=O)O)cn1c23.C[C@H]1COc2c(N3CCN(C)CC3)c(F)cc3c(=O)c(C(=O)O)cn1c23.O [LEVOFLOXACIN] | 0.13 µg/mL | 0.13 µg/mL | 0.13 µg/mL | –
3 | O=C(N[C@H](CO)[C@H](O)c1ccc([N+](=O)[O-])cc1)C(Cl)Cl [CHLORAMPHENICOL] | 0.75 µg/mL (≈ 2.32 µM) | 24 µg/mL (≈ 74.3 µM) | 24 µg/mL (≈ 74.3 µM) | –
4 | Cc1onc(-c2ccccc2)c1C(=O)N[C@@H]1C(=O)N2[C@@H]1SC(C)(C)[C@@H]2C(=O)O [OXACILLIN] | > 1300 µg/mL | > 650 µg/mL | > 1300 µg/mL | –
5 | CCN1CCN(C(=O)N[C@@H](C(=O)N[C@@H]2C(=O)N3[C@@H]2SC(C)(C)[C@@H]3C(=O)O)c2ccccc2)C(=O)C1=O [PIPERACILLIN] | 512 µg/mL (≈ 989 µM) | 4 µg/mL (≈ 7.73 µM) | > 512 µg/mL | –
6 | CN(C)[C@@H]1C(O)=C(C(N)=O)C(=O)[C@@]2(O)C(O)=C3C(=O)c4c(O)cccc4[C@@](C)(O)[C@H]3C[C@@H]12 [TETRACYCLINE] | 0.25 µg/mL (≈ 0.563 µM) | 8 µg/mL (≈ 18 µM) | 2 µg/mL (≈ 4.5 µM) | –
7 | CC[C@H]1OC(=O)[C@H](C)[C@@H](O[C@H]2C[C@@](C)(OC)[C@@H](O)[C@H](C)O2)[C@H](C)[C@@H](O[C@@H]2O[C@H](C)C[C@H](N(C)C)[C@H]2O)[C@](C)(O)C[C@@H](C)C(=O)[C@H](C)[C@@H](O)[C@]1(C)O [ERYTHROMYCIN] | 32 µg/mL (≈ 43.6 µM) | 128 µg/mL (≈ 174 µM) | 32 µg/mL (≈ 43.6 µM) | –
8 | O=C(O)c1cn(C2CC2)c2cc(N3CCNCC3)c(F)cc2c1=O [CIPROFLOXACIN] | – | 0.13 µg/mL (≈ 0.392 µM) | – | –
9 | N=C(N)NCCC[C@H](NC(=O)[C@@H](N)Cc1ccccc1)C(=O)Nc1ccc2ccccc2c1 (H-Phe-Arg-βNA) | – | – | – | Active

— ChEMBL document CHEMBL3576792, “Enhancement of antibiotic activity against multidrug-resistant bacteria by the efflux pump inhibitor 3,4-dibromopyrrole-2,5-dione isolated from a Pseudoalteromonas sp” (J Nat Prod, 2015)
